Measurements from different studies.
Each line is one published result; the experiments were not run side by side. pIC50, pKd, pKi: −log10 of the molar value.
CHRM1: Muscarinic acetylcholine receptor M1 (CHRM1, Homo sapiens, UniProt P11229)
MDM2: E3 ubiquitin-protein ligase Mdm2 (MDM2, Homo sapiens, UniProt Q00987)

Compound	target	assay	system	conditions	quantity	value
COc1cc(C(=O)N2CC[C@@H](O)[C@@H](N)C2)cc2nc(-c3cc4ccccc4n3CC3CC3)n(C)c12	CHRM1	calcium signal, antagonist, fluorescence			pIC50	4.90
c1cc(N2CCNCC2)c2cc[nH]c2c1	CHRM1	ligand displacement, radioligand		cell membranes	pKi	< 4.50
O=C(O)c1ccccc1-c1c2cc(Br)c(=O)cc-2oc2[c]([Hg+])c(O)c(Br)cc12	Papain (Carica papaya, UniProt P00784)	binding, ITC			pKd	~1.41
N#C[C@H](C[C@@H]1CCCNC1=O)NC(=O)[C@H](CC1CC1)NC(=O)c1cc2cccc(Cl)c2[nH]1	Cytochrome P450 3A4 (CYP3A4, Homo sapiens, UniProt P08684)	enzyme activity, inhibitor	human, liver microsomes	midazolam probe	pIC50	4.16
CC[C@H](C)[C@H](NC(=O)[C@H](CCCNC(=N)N)NC(=O)[C@H](CCCCN)NC(=O)[C@@H]1CCCN1C(=O)[C@@H](N)Cc1c[nH]c2ccccc12)C(=O)N[C@@H](C)C(=O)O	N-terminal Xaa-Pro-Lys N-methyltransferase 1 (Homo sapiens, UniProt Q9BV86)	binding, ITC		pH 7.5	pKd	4.33
N#Cc1c(N)nc(SCC(N)=O)c(C#N)c1-c1ccc(OCC2CC2)cc1	Adenosine receptor A2b (ADORA2B, Homo sapiens, UniProt P29275)	ligand displacement in cells, radioligand			pIC50	6.11
CC(=O)N[C@@H](CC(C)C)C(=O)N[C@H](C(=O)N[C@@H](Cc1ccccc1)C(=O)N[C@@]1(C)CCCC=CCCC[C@@](C)(C(=O)N[C@@H](CCC(N)=O)C(=O)N[C@@H](CC(C)C)C(=O)N[C@H](C(=O)N[C@@H](CO)C(N)=O)[C@@H](C)O)NC(=O)[C@H](Cc2c[nH]c3ccccc23)NC(=O)[C@H](Cc2ccc(O)cc2)NC(=O)[C@H](CCC(=O)O)NC1=O)[C@@H](C)O	MDM2	ligand displacement, FP			pIC50	7.31
N[C@@H](C[C@]1(C(=O)O)C[C@H]2OC[C@@H](O)[C@@H](O)[C@H]2O1)C(=O)O	Glutamate receptor ionotropic, kainate 3 (Rattus norvegicus, UniProt P42264, T520A)	ligand displacement, radioligand			pKi	5.85
CC(C)C[C@H](NC(=O)[C@H](Cc1ccccc1)NC(=O)c1cnccn1)B(O)O	Lysosomal Pro-X carboxypeptidase (PRCP, Homo sapiens, UniProt P42785)	enzyme activity, inhibitor			pIC50	4.91
N#CC(CCN1CCC(N)CC1)(c1ccccc1)c1ccccc1	Potassium voltage-gated channel subfamily A member 3 (Kcna3, Mus musculus, UniProt P16390)	ion current, inhibitor, patch clamp			pIC50	< 4.00
O=P(O)(O)C(CCCc1cccc(Oc2ccccc2)c1)S(=O)(=O)O (stereo not shown)	4,4'-diapophytoene synthase (Staphylococcus aureus, UniProt A9JQL9)	enzyme activity, inhibitor			pKi	7.70
NCCCCCCNC(=O)c1ccc(NC(=O)c2ccc(CN(C(=O)c3ccc4c(c3)OCC(=O)N4)C3CC3)cc2)cc1	Histone-lysine N-methyltransferase NSD2 (NSD2, Homo sapiens, UniProt O96028)	protein level, degrader			DC50	0.35 µM
COc1cc([C@@H]2c3cc4c(cc3[C@@H](O[C@@H]3O[C@@H]5CO[C@@H](C)O[C@H]5[C@H](O)[C@H]3O)[C@H]3COC(=O)[C@H]23)OCO4)cc(OC)c1O	Organic cation/carnitine transporter 2 (SLC22A5, Homo sapiens, UniProt O76082)	transporter uptake, inhibitor, radiometric			pIC50	4.26
CCc1nnc(NS(=O)(=O)c2ccc(NC(=S)NC(=O)/C=C/c3ccc(F)cc3)cc2)s1	Prostaglandin E2 receptor EP2 subtype (PTGER2, Homo sapiens, UniProt P43116)	cAMP, antagonist, TR-FRET			Kb	0.0088 µM
COc1ccc(CCNC[C@H](O)c2ccc(O)cc2)cc1OC	Beta-3 adrenergic receptor (ADRB3, Homo sapiens, UniProt P13945)	cell-free assay			pKi	5.68
CC(=O)N[C@H](C(=O)N[C@@H](CC(=O)O)C(=O)N[C@@H](CC(=O)O)C(=O)N[C@@H](Cc1ccccc1)C(=O)N[C@@H](CC(=O)O)C(=O)N[C@@H](CCCNC(=N)N)C(=O)N[C@H](C(=O)N[C@@H](Cc1c[nH]c2ccccc12)C(=O)N[C@@H](CCC(N)=O)C(=O)NCC(=O)N[C@@H](CC(C)C)C(=O)N[C@H](C(=O)NCC(=O)N[C@@H](CC(C)C)C(N)=O)C(C)C)C(C)C)C(C)C	MDM2	ligand displacement, FP			pKd	4.39
